# Assay results gathered from unrelated publications.
# Compare with care: the assays were run in different laboratories.
# Cell line: PC-3
# Read-out: cell growth or viability
SMILES,test,conditions,inhibition [%]
CC(=O)c1cccc(NC(=O)C2CCCN(C(=O)c3cc(C(F)(F)F)cc(C(F)(F)F)c3)C2)c1 (stereo not drawn),WST-1,100 µM,0
COc1cc(CNC(=O)C[C@H](C)CCC=C(C)C)ccc1OCc1cn(-c2ccc(Cl)cc2)nn1,SRB,10 µM,28
COc1ccc(C(=O)/C=C/c2cc3c(cc2Br)OCO3)cc1S(N)(=O)=O,SRB,10 µM,98
O=C(CN1C(=O)/C(=C/c2ccc(F)cc2)SC1=S)Nc1ccccc1,MTT,10 µM,27.7
O=C(Nc1cccc(Cc2ccccc2)c1)C1CCCN(C(=O)c2cc(C(F)(F)F)cc(C(F)(F)F)c2)C1 (stereo not drawn),WST-1,100 µM,0
COc1ccc(C(=O)/C=C/c2cccnc2)cc1S(N)(=O)=O,SRB,10 µM,22
O=C(CN1C(=O)/C(=C/c2ccccc2)SC1=S)Nc1ccccc1,MTT,10 µM,43.8
O=C(Nc1cccc(S(=O)(=O)N2CCCC2)c1)C1CCCN(C(=O)c2cc(C(F)(F)F)cc(C(F)(F)F)c2)C1 (stereo not drawn),WST-1,100 µM,0
COc1ccc(C(=O)/C=C/c2c(F)cccc2Cl)cc1S(N)(=O)=O,SRB,10 µM,81
COC(=O)c1cc(-c2cccc(NC(=O)C3CCCN(C(=O)c4cc(C(F)(F)F)cc(C(F)(F)F)c4)C3)c2)co1 (stereo not drawn),WST-1,100 µM,0
COc1ccc(C(=O)/C=C/c2cccc3ccccc23)cc1S(N)(=O)=O,SRB,10 µM,87
O=C(CN1C(=O)/C(=C/C2CC2)SC1=S)Nc1ccccc1,MTT,10 µM,24.1
CCc1cccc(NC(=O)C2CCCN(C(=O)c3cc(C(F)(F)F)cc(C(F)(F)F)c3)C2)c1 (stereo not drawn),WST-1,100 µM,0
COc1ccccc1/C=C/C(=O)c1ccc(OC)c(S(N)(=O)=O)c1,SRB,10 µM,52
O=C(CN1C(=O)/C(=C/c2ccc(Cl)cc2)SC1=S)Nc1ccccc1,MTT,10 µM,32.3
